The values that follow come from ChEMBL document CHEMBL1154794, “Asterolaurins A-F, xenicane diterpenoids from the Taiwanese soft coral Asterospicularia laurae” (J Nat Prod, 2009).

Where only a bound is given, the exact number is not on record here.

Assay [1] in a line: Antiinflammatory activity in human neutrophils assessed as inhibition of fMLP/cytochalasin B-induced elastase release at 10 ug/ml after 5 mins. It counts as functional. Conditions: Neutrophil. A digest of the protocol:
(§1)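 Neutrophils (6 × 10^5/mL) given MeO-Suc-Ala-Ala-Pro-Val-p-nitroanilide (100 µM) as substrate, equilibrated 2 min at 37 °C, then exposed to compound for 5 min. Stimulated with FMLP (100 nM)/CB (0.5 µg/mL). Absorbance at 405 nm followed continuously. Initial rate of elastase release expressed as percentage of the FMLP/CB-activated DMSO control. Genistein served as positive control.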

Assay [2] in a line: Antiinflammatory activity in human neutrophils assessed as inhibition of fMLP/cytochalasin B-induced superoxide anion generation at 10 ug/ml after 5 mins by spectrophotometry. It counts as functional. The conditions noted are these: Neutrophil. A digest of the protocol: (§2)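 Neutrophils isolated by dextran sedimentation and Ficoll centrifugation. Cells supplemented with ferricytochrome c (0.5 mg/mL) and Ca2+ (1 mM), equilibrated 2 min at 37 °C, then given compound for 5 min. CB (1 µg/mL) added 3 min before FMLP (100 nM) activation for 10 min. Superoxide dismutase-inhibitable ferricytochrome c reduction followed continuously at 550 nm with stirring.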

A further assay concerns HepG2. Description: Cytotoxicity against human HepG2 cells by MTT assay. It counts as functional, cell-based. A digest of the protocol: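 Human liver carcinoma HepG2 cells, viability read by MTT assay. Camptothecin served as positive control.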
A general note: Tetrazolium dyes change colour on reduction, which living cells bring about.

Assay [3] in a line: Antiinflammatory activity in human neutrophils assessed as inhibition of fMLP/cytochalasin B-induced elastase release after 5 mins. It counts as functional, cell-based. Conditions: Neutrophil. A digest of the protocol: as §1
Assay [4] in a line: Antiinflammatory activity in human neutrophils assessed as inhibition of fMLP/cytochalasin B-induced superoxide anion generation after 5 mins by spectrophotometry. In kind it is functional, cell-based. The conditions noted are these: Neutrophil. A digest of the protocol:
as §2

The inhibition is the percentage by which the read-out fell short of the control. For the compound `O=c1c(-c2ccc(O)cc2)coc2cc(O)cc(O)c12` [GENISTEIN], the results for the inhibition at 10 µg/mL in assay [1] and in assay [2] were 52% and 65%, respectively.

Broadly, the IC50 is the concentration that inhibits the measured activity by half. In the case of `C=C1C[C@@H](O)[C@@H](O)/C(C)=C\C[C@@H]2C([C@@H](OC(C)=O)[C@H](C=C(C)C)OC(C)=O)=CO[C@H](OC(C)=O)[C@@H]12` [ASTEROLAURIN B], the inhibition at 10 µg/mL in assay [1] was 30%; in assay [2] it was 31%. The compound further displayed an IC50 in the assay on HepG2 above 40 µM.

Consider `C=C1C[C@@H](OC(C)=O)/C=C(\C)CC[C@@H]2/C(=C\C=C\C(C)(C)O)CO[C@H](O)[C@@H]12` [ASTEROLAURIN D], for which the inhibition at 10 µg/mL in assay [1] amounted to 68%; in assay [2], 56%. The values for the IC50 (in assay [3]; in assay [4]; in the assay with HepG2) were 18.7 µM, 23.6 µM and above 40 µM, respectively.

As for `C=C1C[C@@H](OC(C)=O)/C=C(\COC(C)=O)CC[C@@H]2/C(=C\[C@H](O)C=C(C)C)C(=O)OC[C@@H]12` [ASTEROLAURIN E], the values for the inhibition at 10 µg/mL in assay [1] and in assay [2] were 36% and 24%, respectively. The compound also yielded an IC50 with HepG2 above 40 µM.

As to `C=C1C[C@@H](O)[C@@H](O)C(=C)CC[C@@H]2C([C@@H](OC(C)=O)[C@H](C=C(C)C)OC(C)=O)=CO[C@H](OC(C)=O)[C@@H]12` [ASTEROLAURIN C], the inhibition at 10 µg/mL in assay [1] is 39%; in assay [2], 22%. Also, the half-inhibitory concentration (IC50) in the assay on HepG2 is above 40 µM.

For the compound `C=C1C[C@@H](O)[C@@H]2O[C@@]2(C)CC[C@@H]2C([C@@H](OC(C)=O)[C@H](C=C(C)C)OC(C)=O)=CO[C@H](OC(C)=O)[C@@H]12` [ASTEROLAURIN A], the IC50 was determined as 40 µM in assay [3] and 8.9 µM in the assay with HepG2.

For the compound `C=C1C[C@@H](OC(C)=O)/C=C(\C)CC[C@@H]2/C(=C\[C@H](O)C=C(C)C)C(=O)OC[C@@H]12`, the inhibition at 10 µg/mL in assay [1] was determined as 13%; in assay [2] it was 9%. In the assay on HepG2, the IC50 was above 40 µM.
